25 molecules from ChEMBL document CHEMBL3758114, “Design, synthesis and biological evaluation of N-phenylquinazolin-4-amine hybrids as dual inhibitors of VEGFR-2 and HDAC” (Eur J Med Chem, 2016) can be followed below.

Molecules are shown by their SMILES. A value given as a limit tells only on which side of the number the result lay.

Assay [1] deals with Vascular endothelial growth factor receptor 2 (Homo sapiens, UniProt P35968). The experiment in a line: Inhibition of VEGFR2 (unknown origin) preincubated for 5 mins followed by addition of ATP/gastrin precursor(Tyr87) biotinylated peptide cocktail incubated for 30 mins by ELISA. Put shortly: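 The kit enzyme, 100 ng VEGFR-2 in reaction cocktail, was preincubated with compound dilutions for 5 min at room temperature. The 30 min reaction ran at room temperature and was stopped with EDTA (50 mM, pH 8). Biotinylated peptide was captured on streptavidin wells for 60 min. Phospho-Tyr was detected with anti-pTyr-100 mAb, then HRP anti-mouse IgG, then TMB, read at 450 nm.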
(In general: ELISA stands for enzyme-linked immunosorbent assay.)

The next assay deals with MCF7. The experiment in a line: Antiproliferative activity against human MCF7 cells after 48 hrs by MTT assay. It is filed as functional, cell-based. The settings on record: MCF7, 48 h. In general terms: Formazan colour is commonly taken as a measure of viable cells.
The target in the next assay is Histone deacetylase. The experiment in a line: Inhibition of HDAC in human HeLa cell nuclear extracts preincubated for 15 mins followed by addition of Fluor de Lys as substrate for 1 hr by fluorometric assay. The class given is cell-based.
A further assay addresses Histone deacetylase 1 (Homo sapiens, UniProt Q13547). As to the kind of experiment: Inhibition of HDAC1 (unknown origin) preincubated for 15 mins followed by addition of Fluor de Lys as substrate for 1 hr by fluorometric assay. Put shortly:
(§1)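 Each isolated HDAC isoform was incubated with compound at a range of concentrations for 15 min at room temperature. The reaction was then started with Fluor de Lys substrate and run for 1 h at room temperature. Developer was added to stop it. Fluorescence was read at excitation 355 nm and emission 460 nm. The assay was run three independent times.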

The next assay has as its target Histone deacetylase 2 (Homo sapiens, UniProt Q92769). The experiment in a line: Inhibition of HDAC2 (unknown origin) preincubated for 15 mins followed by addition of Fluor de Lys as substrate for 1 hr by fluorometric assay. Put shortly:
as §1

Assay [2] addresses T1, Protein deacetylase HDAC6 (Homo sapiens, UniProt Q9UBN7).
T1 sequence (Q9UBN7 whole entry): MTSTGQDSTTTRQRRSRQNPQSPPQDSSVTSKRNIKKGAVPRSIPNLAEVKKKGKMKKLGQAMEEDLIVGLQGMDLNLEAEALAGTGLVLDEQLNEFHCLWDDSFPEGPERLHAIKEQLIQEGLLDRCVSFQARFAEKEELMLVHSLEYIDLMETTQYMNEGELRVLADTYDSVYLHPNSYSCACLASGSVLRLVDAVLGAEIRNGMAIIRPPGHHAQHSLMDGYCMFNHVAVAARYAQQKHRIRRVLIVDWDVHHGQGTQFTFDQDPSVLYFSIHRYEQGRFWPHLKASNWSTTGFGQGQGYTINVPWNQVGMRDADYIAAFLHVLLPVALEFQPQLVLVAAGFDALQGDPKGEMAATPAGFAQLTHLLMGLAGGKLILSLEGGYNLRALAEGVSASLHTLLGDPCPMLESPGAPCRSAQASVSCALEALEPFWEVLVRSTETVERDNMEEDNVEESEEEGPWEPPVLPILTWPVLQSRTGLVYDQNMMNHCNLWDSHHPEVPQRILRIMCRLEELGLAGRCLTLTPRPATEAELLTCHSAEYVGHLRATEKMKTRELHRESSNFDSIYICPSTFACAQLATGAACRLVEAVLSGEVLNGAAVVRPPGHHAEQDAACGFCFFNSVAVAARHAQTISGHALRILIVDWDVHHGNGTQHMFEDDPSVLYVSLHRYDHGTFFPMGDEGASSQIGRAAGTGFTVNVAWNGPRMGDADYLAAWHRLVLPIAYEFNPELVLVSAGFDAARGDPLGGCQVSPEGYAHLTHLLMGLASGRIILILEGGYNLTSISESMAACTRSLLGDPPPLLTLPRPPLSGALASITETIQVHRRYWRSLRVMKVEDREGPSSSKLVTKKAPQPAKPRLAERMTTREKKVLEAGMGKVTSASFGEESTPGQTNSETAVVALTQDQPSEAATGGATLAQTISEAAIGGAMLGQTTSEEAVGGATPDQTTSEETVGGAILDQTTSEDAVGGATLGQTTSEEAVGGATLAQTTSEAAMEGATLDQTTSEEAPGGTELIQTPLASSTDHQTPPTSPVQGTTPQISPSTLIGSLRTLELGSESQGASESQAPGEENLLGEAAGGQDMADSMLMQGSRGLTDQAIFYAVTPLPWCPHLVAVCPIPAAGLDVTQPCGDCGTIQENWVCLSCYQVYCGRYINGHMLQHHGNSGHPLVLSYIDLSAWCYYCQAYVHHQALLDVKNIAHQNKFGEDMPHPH
The experiment in a line: Inhibition of HDAC6 (unknown origin) preincubated for 15 mins followed by addition of Fluor de Lys as substrate for 1 hr by fluorometric assay. Put shortly: as §1

The next assay deals with T2, Histone deacetylase 8 (Homo sapiens, UniProt Q9BY41).
T2 sequence (Q9BY41 whole entry): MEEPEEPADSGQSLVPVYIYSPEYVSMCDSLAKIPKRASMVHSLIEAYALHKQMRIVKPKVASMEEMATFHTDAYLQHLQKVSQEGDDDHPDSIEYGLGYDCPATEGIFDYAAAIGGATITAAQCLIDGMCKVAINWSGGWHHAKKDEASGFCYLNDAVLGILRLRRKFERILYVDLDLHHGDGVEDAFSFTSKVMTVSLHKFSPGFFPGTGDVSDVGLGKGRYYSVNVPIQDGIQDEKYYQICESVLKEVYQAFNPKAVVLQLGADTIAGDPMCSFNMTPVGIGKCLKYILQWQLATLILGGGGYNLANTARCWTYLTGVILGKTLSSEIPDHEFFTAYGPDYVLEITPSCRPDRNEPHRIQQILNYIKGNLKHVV
The experiment in a line: Inhibition of HDAC8 (unknown origin) preincubated for 15 mins followed by addition of Fluor de Lys as substrate for 1 hr by fluorometric assay. Put shortly:
as §1

Chain of Vascular endothelial growth factor receptor 2 (P35968 whole entry): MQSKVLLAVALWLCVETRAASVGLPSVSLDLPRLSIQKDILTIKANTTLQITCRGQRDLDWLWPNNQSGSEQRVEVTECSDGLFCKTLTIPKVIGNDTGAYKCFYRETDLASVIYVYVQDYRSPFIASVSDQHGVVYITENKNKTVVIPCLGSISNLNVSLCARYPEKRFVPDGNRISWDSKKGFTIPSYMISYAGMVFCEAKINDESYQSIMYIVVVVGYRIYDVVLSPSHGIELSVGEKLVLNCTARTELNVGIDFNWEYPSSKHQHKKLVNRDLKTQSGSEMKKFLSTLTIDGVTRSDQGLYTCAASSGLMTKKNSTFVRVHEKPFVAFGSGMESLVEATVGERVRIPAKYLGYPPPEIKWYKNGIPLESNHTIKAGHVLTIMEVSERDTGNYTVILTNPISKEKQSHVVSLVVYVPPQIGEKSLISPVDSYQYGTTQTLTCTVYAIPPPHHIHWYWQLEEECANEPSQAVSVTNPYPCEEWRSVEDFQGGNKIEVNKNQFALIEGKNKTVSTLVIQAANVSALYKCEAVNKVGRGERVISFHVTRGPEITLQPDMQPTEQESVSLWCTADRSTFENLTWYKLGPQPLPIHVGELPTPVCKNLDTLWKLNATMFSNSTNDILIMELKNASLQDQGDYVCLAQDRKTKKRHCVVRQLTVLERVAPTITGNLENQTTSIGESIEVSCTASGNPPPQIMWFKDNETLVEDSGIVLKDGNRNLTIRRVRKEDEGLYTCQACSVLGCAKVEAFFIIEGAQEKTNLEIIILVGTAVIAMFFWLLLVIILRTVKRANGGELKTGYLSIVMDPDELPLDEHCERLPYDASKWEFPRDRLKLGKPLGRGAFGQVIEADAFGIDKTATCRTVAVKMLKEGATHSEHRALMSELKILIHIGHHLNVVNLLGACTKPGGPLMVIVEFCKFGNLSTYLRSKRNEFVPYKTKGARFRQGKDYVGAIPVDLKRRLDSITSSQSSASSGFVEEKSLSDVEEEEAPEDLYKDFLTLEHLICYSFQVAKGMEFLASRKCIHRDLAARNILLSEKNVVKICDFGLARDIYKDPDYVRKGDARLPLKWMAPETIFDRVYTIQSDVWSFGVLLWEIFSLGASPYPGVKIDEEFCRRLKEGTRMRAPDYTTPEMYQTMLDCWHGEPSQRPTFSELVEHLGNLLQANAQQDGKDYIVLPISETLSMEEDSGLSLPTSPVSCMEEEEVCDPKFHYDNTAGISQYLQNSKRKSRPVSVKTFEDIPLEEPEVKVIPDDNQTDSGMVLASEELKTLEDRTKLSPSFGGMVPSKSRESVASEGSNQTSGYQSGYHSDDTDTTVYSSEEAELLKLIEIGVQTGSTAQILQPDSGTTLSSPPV
Chain of Histone deacetylase 2 (Q92769 whole entry): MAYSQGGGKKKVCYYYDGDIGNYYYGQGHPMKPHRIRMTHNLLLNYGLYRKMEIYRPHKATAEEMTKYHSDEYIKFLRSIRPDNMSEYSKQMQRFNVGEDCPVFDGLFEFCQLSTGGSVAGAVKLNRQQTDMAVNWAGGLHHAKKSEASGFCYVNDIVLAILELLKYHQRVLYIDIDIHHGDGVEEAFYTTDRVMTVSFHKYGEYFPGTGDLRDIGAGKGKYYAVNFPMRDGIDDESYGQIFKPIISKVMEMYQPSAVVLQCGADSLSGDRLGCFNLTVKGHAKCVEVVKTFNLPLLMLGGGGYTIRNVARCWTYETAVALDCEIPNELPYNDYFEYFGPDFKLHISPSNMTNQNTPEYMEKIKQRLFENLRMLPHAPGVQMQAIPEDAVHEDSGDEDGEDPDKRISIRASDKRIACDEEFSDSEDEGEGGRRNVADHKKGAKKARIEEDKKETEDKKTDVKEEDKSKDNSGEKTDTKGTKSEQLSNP
Chain of Histone deacetylase 1 (Q13547 whole entry, canonical isoform): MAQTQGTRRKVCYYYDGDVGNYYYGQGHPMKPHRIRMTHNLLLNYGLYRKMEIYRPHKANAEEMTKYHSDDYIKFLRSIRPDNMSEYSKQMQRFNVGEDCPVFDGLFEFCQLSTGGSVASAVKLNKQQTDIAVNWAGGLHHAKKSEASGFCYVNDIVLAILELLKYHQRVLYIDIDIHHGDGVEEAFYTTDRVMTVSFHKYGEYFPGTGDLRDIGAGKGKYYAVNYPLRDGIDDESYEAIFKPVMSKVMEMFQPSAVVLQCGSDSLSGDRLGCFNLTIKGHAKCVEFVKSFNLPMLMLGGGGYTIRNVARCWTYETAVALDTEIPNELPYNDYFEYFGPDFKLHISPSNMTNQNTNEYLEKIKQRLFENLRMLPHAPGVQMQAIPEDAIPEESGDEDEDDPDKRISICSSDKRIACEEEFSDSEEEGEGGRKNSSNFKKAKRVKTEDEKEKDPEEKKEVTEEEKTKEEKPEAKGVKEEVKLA

In the case of `COc1cc2ncnc(Nc3ccc(Cl)cc3)c2cc1OCCCCC(=O)NO`, the figures for the IC50 (in assay [1]; in the assay on MCF7; on Histone deacetylase) were 220 nM, 61 µM and 132 nM, respectively.
For the molecule `O=C(CCCCCCC(=O)Nc1ccccc1)NO` [VORINOSTAT], the IC50 in assay [1] was over 10000 nM.
In the case of `COc1cc2ncnc(Nc3ccc(F)cc3)c2cc1OCCCCCC(=O)NO`, the half-inhibitory concentration (IC50) is 524 nM in assay [1], 18 µM in the assay with MCF7 and 29 nM on Histone deacetylase.
Regarding `COc1cc2ncnc(Nc3ccc(Br)cc3)c2cc1OCCCCCCC(=O)NO`, the IC50 was found to be 74 nM in assay [1]; 0.85 µM with MCF7; 2.2 nM at Histone deacetylase; 1.8 nM at Histone deacetylase 1; 3.3 nM on Histone deacetylase 2; 16.4 nM in assay [2]. On Histone deacetylase 8, the midpoint of inhibition, the IC50, lay at 4.6 nM.
As for `COc1cc2ncnc(Nc3ccccc3F)c2cc1OCCCCCCC(=O)NO`, the IC50 in assay [1] came out at 754 nM; in the assay on MCF7 it was 15 µM; against Histone deacetylase it was 32 nM.
Turning to `COc1cc2ncnc(Nc3ccccc3Br)c2cc1OCCCC(=O)NO`, the half-inhibitory concentration (IC50) on Histone deacetylase was 840 nM.
Consider `COc1cc2ncnc(Nc3ccc(Cl)cc3)c2cc1OCCCCCC(=O)NO`, for which the values for the IC50 (in assay [1]; in the assay with MCF7; against Histone deacetylase) were 313 nM, 4 µM and 11 nM, respectively.
Consider `COc1cc2ncnc(Nc3ccc(Cl)cc3)c2cc1OCCCCCCC(=O)NO`, for which the IC50 worked out at 215 nM in assay [1], 1.7 µM in the assay with MCF7 and 3.2 nM against Histone deacetylase.
The corresponding values for `COc1cc2ncnc(Nc3ccc(Cl)cc3)c2cc1OCCCC(=O)NO` are 182 nM, 85 µM and 698 nM.
The corresponding values for `COc1cc2ncnc(Nc3ccc(F)cc3)c2cc1OCCCCCCC(=O)NO` are 270 nM, 2.4 µM and 8.5 nM.
The corresponding values for `COc1cc2ncnc(Nc3ccccc3F)c2cc1OCCCCCC(=O)NO` are 918 nM, 84 µM and 145 nM.
For the molecule `COc1cc2ncnc(Nc3ccccc3Cl)c2cc1OCCCCC(=O)NO`, the results for the IC50 (in assay [1]; in the assay on MCF7; against Histone deacetylase) were 832 nM, 78 µM and 128 nM, respectively.
Taken in the same sequence, the figures for `COc1cc2ncnc(Nc3ccccc3F)c2cc1OCCCCC(=O)NO` were 840 nM, over 100 µM and 554 nM.
The corresponding values for `COc1cc2ncnc(Nc3ccc(Br)cc3)c2cc1OCCCCC(=O)NO` are 59 nM, 36 µM and 68 nM.
As for `COc1cc2ncnc(Nc3ccccc3Br)c2cc1OCCCCCCC(=O)NO`, the values for the IC50 (in assay [1]; with MCF7; against Histone deacetylase) were over 10000 nM, 2.6 µM and 8.8 nM, respectively.
The corresponding values for `COc1cc2ncnc(Nc3ccc(Br)cc3)c2cc1OCCCCCC(=O)NO` are 153 nM, 3.5 µM and 12 nM.
The corresponding values for `COc1cc2ncnc(Nc3ccccc3Cl)c2cc1OCCCC(=O)NO` are 857 nM, over 100 µM and 1255 nM.
In the case of `COc1cc2ncnc(Nc3ccc(Br)cc3)c2cc1OCCCC(=O)NO`, the IC50 in assay [1] came to 98 nM; with MCF7, 52 µM; against Histone deacetylase, 545 nM.
Take `COc1cc2ncnc(Nc3ccc(F)cc3)c2cc1OCCCCC(=O)NO`: the results for the IC50 (in assay [1]; in the assay on MCF7; against Histone deacetylase) were 455 nM, 74 µM and 139 nM, respectively.
The corresponding values for `COc1cc2ncnc(Nc3ccccc3Cl)c2cc1OCCCCCCC(=O)NO` are 364 nM, 7.8 µM and 18 nM.
Taken in the same sequence, the figures for `COc1cc2ncnc(Nc3ccccc3F)c2cc1OCCCC(=O)NO` were 865 nM, over 100 µM and 673 nM.
The corresponding values for `COc1cc2ncnc(Nc3ccc(F)cc3)c2cc1OCCCC(=O)NO` are 376 nM, over 100 µM and 1340 nM.
Turning to `COc1cc2ncnc(Nc3ccccc3Br)c2cc1OCCCCCC(=O)NO`, the half-maximal inhibitory concentration (IC50) in assay [1] was over 10000 nM; in the assay with MCF7, 17 µM; against Histone deacetylase it was 31 nM.
The corresponding values for `COc1cc2ncnc(Nc3ccccc3Br)c2cc1OCCCCC(=O)NO` are over 10000 nM, 33 µM and 74 nM.
As for `COc1cc2ncnc(Nc3ccccc3Cl)c2cc1OCCCCCC(=O)NO`, the IC50 in assay [1] amounted to 685 nM; in the assay on MCF7 it was 15 µM; against Histone deacetylase, 29 nM.

What is called IC50 is the concentration that inhibits the measured activity by half. High values mean weaker potency, low ones greater potency.
